# Data published in ChEMBL document CHEMBL1148331, “Aziridinyldinitrobenzamides: synthesis and structure-activity relationships for activation by E. coli nitroreductase” (J Med Chem, 2004).
# Tests used:
# [1] = Solubility in culture medium; format: physicochemical
# How it was run: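 Solubility limit (mM) determined in cell culture medium.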
# [2] = Partition coefficient (logP); format: physicochemical; settings: octanol/water
# How it was run: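 Partition measured between n-octanol and water.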
# EMT6 [3] = test: Growth inhibitory potency against NTR-Transfected (nitroreductase) mouse mammary cell line known as EMT6-NTRpuro cell line; format: functional, cell-based
# How it was run: (§1)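 Log-phase cells were seeded in αMEM with 5% FBS at 50–800 cells/well and grown for 18 h. Prodrug was added from DMSO stock diluted in medium and left for 18 h, then washed out. Regrowth lasted 3 days for V79 and EMT6 lines and 4 days for WiDr and Skov3 lines. Cell density was read by sulforhodamine B staining. IC50 was interpolated as 50% of control absorbance on the same plate. Ratio = IC50 of parental (NTR-ve) line / IC50 of NTR-transfected line.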
# WiDr-NTR = test: Growth inhibitory potency against NTR-Transfected (nitroreductase) human colon cell line known as WiDr-NTRneo cell line; format: functional, cell-based; how it was run: as §1
# V79 [4] = test: Growth inhibitory potency against NTR-Transfected (nitroreductase) chinese hamster fibroblast known as V79-NTRpuro cell line; format: functional, cell-based; settings: Cricetulus griseus; how it was run: as §1
# [5] = Ratio of growth inhibition of NTR-transfected human colon cell line to that of parental cell line (IC50 (NTR-)/IC50 (NTR+); format: functional; how it was run: as §1
# SK-OV-3 [6] = test: Ratio of growth inhibition of NTR-transfected human ovarian cell line to that of parental cell line (IC50 (NTR-)/IC50 (NTR+); format: functional; how it was run: as §1
# EMT6 [7] = test: Ratio of growth inhibition of NTR-transfected mouse mammary cell line to that of parental cell line (IC50 (NTR-)/IC50 (NTR+); format: functional; how it was run: as §1
# SK-OV-3 [8] = test: Growth inhibitory potency against NTR-Transfected (nitroreductase) human ovarian cell line known as SKOV3-NTR neo cell line; format: functional, cell-based; how it was run: as §1
# V79 [9] = test: Effective concentration of 10% cell survival for activators in V79 MCL (multicellular layer) cocultures; format: functional, Cricetulus griseus
# How it was run: (§2)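 V79 multicellular layers were grown on collagen-coated microporous inserts for 3 days, stirred, under 5% CO2/air. Cocultures held 3% V79-NTRpuro activators and 97% V79oua targets; the other layers held targets only. Layers were exposed to prodrug over a concentration range for 5 h at 37 °C under 5% CO2/95% O2. Cells were then plated clonogenically in 1 mM ouabain (targets) or 15 µM puromycin (activators). After 6 days, colonies of more than 50 cells were counted and the concentration giving 10% survival was taken.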
# V79 [10] = test: Effective concentration of 10% cell survival for targets in V79 MCL (multicellular layer) grown from targets; format: functional, Cricetulus griseus; how it was run: as §2
# V79 [11] = test: Effective concentration of 10% cell survival for targets in V79 MCL (multicellular layer) cocultures; format: functional, Cricetulus griseus; how it was run: as §2
# Mus musculus [12] = test: In vivo activity against WiDr-nitroreductase tumors in mice at a dose of 300 (umol/kg); 0/7; format: functional
# Mus musculus [13] = test: In vivo activity against WiDr-nitroreductase tumors in mice at a dose of 300 (umol/kg); 1/7; format: functional
# Mus musculus [14] = test: In vivo median growth delay against CD-1 nude mice bearing WiDr-nitroreductase tumors at a dose 300 (umol/kg); format: functional
# WiDr [15] = test: Effective concentration of 10% cell survival for targets in WiDr MCL (multicellular layer) grown from targets; format: functional, Homo sapiens
# How it was run: (§3)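 WiDr multicellular layers were grown on collagen-coated inserts for 6 days. Cocultures held 10% WiDr-NTRneo activators and 90% WiDr targets; the other layers held targets only. Layers were exposed to prodrug over a range of concentrations for 5 h at 37 °C, stirred, under 5% CO2/95% O2. Cells were plated clonogenically, with activators selected in 0.3 mg/mL G418. After 14 days, colonies of more than 50 cells were counted and the concentration giving 10% survival was derived.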
# WiDr [16] = test: Effective concentration of 10% cell survival for targets in WiDr MCL (multicellular layer) cocultures; format: functional, Homo sapiens; how it was run: as §3
# WiDr [17] = test: Effective concentration of 10% cell survival for activators in WiDr MCL (multicellular layer) cocultures; format: functional, Homo sapiens; how it was run: as §3
# Mus musculus [18] = test: In vivo activity against WiDr-nitroreductase tumors in mice at a dose of 200 (umol/kg); 31/53; format: functional
# Mus musculus [19] = test: In vivo activity against WiDr-nitroreductase tumors in mice at a dose of 200 (umol/kg); 12/53; format: functional
# Mus musculus [20] = test: In vivo median growth delay against CD-1 nude mice bearing WiDr-nitroreductase tumors at a dose 200 (umol/kg); format: functional
# Mus musculus [21] = test: In vivo activity against WiDr-nitroreductase tumors in mice at a dose of 178 (umol/kg); 1/7; format: functional
# Mus musculus [22] = test: In vivo activity against WiDr-nitroreductase tumors in mice at a dose of 178 (umol/kg); 2/7; format: functional
# Mus musculus [23] = test: In vivo median growth delay against CD-1 nude mice bearing WiDr-nitroreductase tumors at a dose 178 (umol/kg); format: functional
# Mus musculus [24] = test: In vivo activity against WiDr-nitroreductase tumors in mice at a dose of 1000 (umol/kg); 2/7; format: functional
# Mus musculus [25] = test: In vivo activity against WiDr-nitroreductase tumors in mice at a dose of 1000 (umol/kg); 1/7; format: functional
# Mus musculus [26] = test: In vivo median growth delay against CD-1 nude mice bearing WiDr-nitroreductase tumors at a dose 1000 (umol/kg); format: functional
# Mus musculus [27] = test: In vivo activity against WiDr-nitroreductase tumors in mice at a dose of 178 (umol/kg); 0/3; format: functional
# Mus musculus [28] = test: In vivo activity against WiDr-nitroreductase tumors in mice at a dose of 178 (umol/kg); 4/7; format: functional
# Mus musculus [29] = test: In vivo activity against WiDr-nitroreductase tumors in mice at a dose of 1000 (umol/kg); 0/6; format: functional
# Mus musculus [30] = test: In vivo activity against WiDr-nitroreductase tumors in mice at a dose of 750 (umol/kg); 0/7; format: functional
# Mus musculus [31] = test: In vivo activity against WiDr-nitroreductase tumors in mice at a dose of 750 (umol/kg); 1/7; format: functional
# Mus musculus [32] = test: In vivo median growth delay against CD-1 nude mice bearing WiDr-nitroreductase tumors at a dose 750 (umol/kg); format: functional
Structure (SMILES),solubility [1],logP ([2]; read-out: logP),IC50 (EMT6 [3]),IC50 (WiDr-NTR),IC50 (V79 [4]),Ratio [5],Ratio (SK-OV-3 [6]),Ratio (EMT6 [7]),IC50 (SK-OV-3 [8]),other results
CS(=O)(=O)c1cc([N+](=O)[O-])c(N2CC2)cc1C(=O)NCC(O)CO (configuration not stated),4150 µM,-0.96,84.5 µM,281 µM,132 µM,10,26,32,160 µM,–
CC(=O)CCNC(=O)c1cc(N2CC2)c([N+](=O)[O-])cc1[N+](=O)[O-],800 µM,0.56,0.31 µM,2.6 µM,0.33 µM,63.6,270,1520,2.5 µM,Ac (V79 [9]): 20 µM; T (V79 [10]): 1900 µM; Tc (V79 [11]): 200 µM
O=C(NCCN1CCOCC1)c1cc(N2CC2)c([N+](=O)[O-])cc1[N+](=O)[O-],1800 µM,0.31,0.053 µM,0.72 µM,0.15 µM,183,1100,4020,0.45 µM,Deaths (Mus musculus [12]): 0; Cures (Mus musculus [13]): 1; Growth delay (Mus musculus [14]): 35 days; Ac (V79 [9]): 11.5 µM; T (WiDr [15]): 680 µM; Tc (WiDr [16]): 105 µM; Ac (WiDr [17]): 8.5 µM; T (V79 [10]): 1600 µM; Tc (V79 [11]): 470 µM
CN(CCN1CCOCC1)C(=O)c1cc(N2CC2)c([N+](=O)[O-])cc1[N+](=O)[O-],3300 µM,-0.26,1.8 µM,8.1 µM,1.8 µM,21,46,309,13 µM,–
NC(=O)c1cc(N2CC2)c([N+](=O)[O-])cc1[N+](=O)[O-] [TRETAZICAR],–,–,–,1.14 µM,–,51.1,317,947,0.64 µM,logP [2]: 0.14; Cures (Mus musculus [18]): 31; Deaths (Mus musculus [19]): 12; Growth delay (Mus musculus [20]): >87 days; Ac (V79 [9]): 23 µM; T (WiDr [15]): 513 µM; Tc (WiDr [16]): 252 µM; Ac (WiDr [17]): 33 µM; T (V79 [10]): 1400 µM; Tc (V79 [11]): 173 µM
CS(=O)(=O)c1cc([N+](=O)[O-])c(N2CC2)cc1C(N)=O,880 µM,-0.41,3.6 µM,26 µM,8.8 µM,33,160,125,6.3 µM,Cures (Mus musculus [21]): 1; Deaths (Mus musculus [22]): 2; Growth delay (Mus musculus [23]): 17 days
NC(=O)c1c([N+](=O)[O-])ccc(N2CC2)c1[N+](=O)[O-],2700 µM,-0.17,27 µM,58.2 µM,135 µM,5.9,9.6,9.2,65.8 µM,–
O=C(NCCCN1CCOCC1)c1cc(N2CC2)c([N+](=O)[O-])cc1[N+](=O)[O-],1600 µM,-1.05,0.04 µM,0.24 µM,0.048 µM,122,732,3310,0.15 µM,–
CS(=O)(=O)c1cc([N+](=O)[O-])c(C(N)=O)cc1N1CC1,780 µM,-0.3,11 µM,22 µM,40 µM,10,19,25,21.8 µM,–
O=C(NCCn1ccnc1)c1cc(N2CC2)c([N+](=O)[O-])cc1[N+](=O)[O-],1100 µM,-0.48,0.29 µM,1.1 µM,0.31 µM,41.5,105,278,0.58 µM,–
O=C(NCC(O)CO)c1cc(N2CC2)c([N+](=O)[O-])cc1[N+](=O)[O-] (configuration not stated),22000 µM,-1.04,1.1 µM,3.7 µM,0.71 µM,49,83.7,86.5,2.3 µM,Cures (Mus musculus [24]): 2; Deaths (Mus musculus [25]): 1; Growth delay (Mus musculus [26]): >86 days; Ac (V79 [9]): 26 µM; T (WiDr [15]): 540 µM; Tc (WiDr [16]): 320 µM; Ac (WiDr [17]): 28 µM; T (V79 [10]): 1595 µM; Tc (V79 [11]): 840 µM
O=C(NCCCCN1CCOCC1)c1cc(N2CC2)c([N+](=O)[O-])cc1[N+](=O)[O-],5600 µM,-0.48,0.06 µM,0.31 µM,0.21 µM,93,513,12170,0.3 µM,–
NC(=O)c1ccc([N+](=O)[O-])c(N2CC2)c1,430 µM,0.47,41.4 µM,62.4 µM,61.5 µM,1.6,1.6,2.8,61 µM,–
O=C(NCCN1CCOCC1)c1cc([N+](=O)[O-])cc([N+](=O)[O-])c1N1CC1,350 µM,0.11,3.4 µM,18 µM,7.3 µM,32,>72,177,11 µM,Cures (Mus musculus [27]): 0; Growth delay (Mus musculus [23]): -1 days; Deaths (Mus musculus [28]): 4
O=C(NCC(O)CO)c1cc([N+](=O)[O-])cc([N+](=O)[O-])c1N1CC1 (configuration not stated),2500 µM,-0.15,4.4 µM,12.5 µM,6.1 µM,71,185,252,7.3 µM,Cures (Mus musculus [29]): 0; Deaths (Mus musculus [25]): 1; Growth delay (Mus musculus [26]): 8 days
NC(=O)c1cc([N+](=O)[O-])c(N2CC2)c([N+](=O)[O-])c1,40 µM,0.59,> 20 µM,> 20 µM,> 20 µM,–,–,–,> 20 µM,–
NC(=O)c1cc(N2CC2)ccc1[N+](=O)[O-],3400 µM,0.7,67 µM,89 µM,81 µM,–,–,–,–,–
NC(=O)c1cc([N+](=O)[O-])cc([N+](=O)[O-])c1N1CC1,1300 µM,0.34,1.3 µM,13 µM,1.2 µM,85,281,627,6.1 µM,Deaths (Mus musculus [30]): 0; Cures (Mus musculus [31]): 1; Growth delay (Mus musculus [32]): 47 days; Ac (V79 [9]): 450 µM; T (V79 [10]): >2000 µM; Tc (V79 [11]): >2000 µM
